≈ marks a conversion by molar mass, not a printed value. Calls of active or inactive are those of the source. No cut-off for these calls is given here.
Tests used:
[1] = Cytotoxicity against human A431 cells assessed as cell viability at 30 uM after 48 hrs by CellTiter 96 aqueous one solution assay relative to control; format: cell-based, A-431; conditions: read-out: Activity
Method in brief: (§1)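 HepG2 (DMEM, 10% FBS, 1 mM pyruvate) or A431 (DMEM, 10% FBS) seeded 10,000 cells/well, 24 h at 37 °C, 5% CO2, then 30 µM compound for 48 h. MTS reagent 60 min, absorbance 490 nm, background subtracted; 0.1% DMSO vehicle = 100%, 10% SDS = 0% viability.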

Mycobacterium kansasii [2] = experiment: Antimycobacterial activity against Mycobacterium kansasii CNCTC My 235/80 after 21 days; format: functional; conditions: CNCTC My 235/80, 504 h
Method in brief: (§2)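 Microdilution in Šula's semisynthetic medium; compounds in DMSO at 32–0.03 µM. Inoculum from 1.0 McFarland suspension diluted 10-4. […] Isoniazid and rifampicin as reference drugs.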

Mycobacterium avium [3] = experiment: Antimycobacterial activity against Mycobacterium avium CNCTC My 330/88 after 21 days; format: functional; conditions: CNCTC My 330/88, 504 h
Method in brief: (§3)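 M. avium was tested by microdilution in Šula's semisynthetic medium, with compounds dissolved in DMSO and serially diluted from 1000 down to 1. Inoculum was a 1.0 McFarland suspension diluted 10-5. Plates were incubated at 37 °C and read at 14 and 21 days. […] Isoniazid and rifampicin served as standards.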

Mycobacterium kansasii [4] = experiment: Antimycobacterial activity against Mycobacterium kansasii 6509/96 after 14 days; format: functional; conditions: 6509/96, 336 h; method in brief: as §2
Mycobacterium avium [5] = experiment: Antimycobacterial activity against Mycobacterium avium CNCTC My 330/88 after 14 days; format: functional; conditions: CNCTC My 330/88, 336 h; method in brief: as §3
[6] = system: Mycobacterium tuberculosis; experiment: Antimycobacterial activity against Mycobacterium tuberculosis H37Rv CNCTC My 331/88 after 14 days; format: functional; conditions: H37Rv CNCTC My 331/88, 336 h
Method in brief: (§4)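 M. tuberculosis strains (H37Rv and clinical MDR/XDR isolates) tested by microdilution in Šula's semisynthetic medium. Compounds were dissolved in DMSO and tested at 32 to 0.03 µM in twofold steps. Inoculum was a 1.0 McFarland suspension diluted 10-3. Plates were incubated at 37 °C and read at 14 and 21 days.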

Mycobacterium kansasii [7] = experiment: Antimycobacterial activity against Mycobacterium kansasii CNCTC My 235/80 after 14 days; format: functional; conditions: CNCTC My 235/80, 336 h; method in brief: as §2
Mycobacterium kansasii [8] = experiment: Antimycobacterial activity against Mycobacterium kansasii 6509/96 after 21 days; format: functional; conditions: 6509/96, 504 h; method in brief: as §2
[9] = system: Mycobacterium tuberculosis; experiment: Antimycobacterial activity against Mycobacterium tuberculosis H37Rv CNCTC My 331/88 after 21 days; format: functional; conditions: H37Rv CNCTC My 331/88, 504 h; method in brief: as §4
A-431 = experiment: Cytotoxicity against human A431 cells assessed as reduction in cell viability after 48 hrs by CellTiter 96 aqueous one solution assay; format: cell-based; conditions: A-431, 48 h
[10] = Cytotoxicity against human HepG2 cells assessed as cell viability at 30 uM after 48 hrs by CellTiter 96 aqueous one solution assay relative to control; format: cell-based; conditions: read-out: Activity; method in brief: as §1
Mycobacterium kansasii [11] = experiment: Antimycobacterial activity against Mycobacterium kansasii 6509/96 after 7 days; format: functional; conditions: 6509/96, 168 h; method in brief: as §2
Mycobacterium kansasii [12] = experiment: Antimycobacterial activity against Mycobacterium kansasii CNCTC My 235/80 after 7 days; format: functional; conditions: CNCTC My 235/80, 168 h; method in brief: as §2
[13] = system: Mycobacterium tuberculosis; experiment: Antimycobacterial activity against XDR Mycobacterium tuberculosis Praha 131 after 14 days; format: functional; conditions: Praha 131, 336 h; method in brief: as §4
[14] = system: Mycobacterium tuberculosis; experiment: Antimycobacterial activity against XDR Mycobacterium tuberculosis Praha 131 after 21 days; format: functional; conditions: Praha 131, 504 h; method in brief: as §4
HepG2 = experiment: Cytotoxicity against human HepG2 cells assessed as reduction in cell viability after 48 hrs by CellTiter 96 aqueous one solution assay; format: cell-based; conditions: HepG2, 48 h
Klebsiella pneumoniae = experiment: Antibacterial activity against Klebsiella pneumoniae at highest concentration measured after 24 to 48 hrs by alamar blue dye based broth microdilution assay; format: functional, organism-based
Candida albicans = experiment: Antifungal activity against Candida albicans ATCC 24433 CCM 8320 at highest concentration measured after 24 to 48 hrs by alamar blue dye based broth microdilution assay; format: functional, organism-based
Aspergillus flavus = experiment: Antifungal activity against Aspergillus flavus CCM 8363 at highest concentration measured after 24 to 48 hrs by alamar blue dye based broth microdilution assay; format: functional, organism-based
[15] = system: Trichophyton interdigitale; experiment: Antifungal activity against Trichophyton interdigitale ATCC 9533 CCM 8377 at highest concentration measured after 72 to 120 hrs by alamar blue dye based broth microdilution assay; format: functional
Enterococcus faecalis = experiment: Antibacterial activity against Enterococcus faecalis ATCC 29212 CCM 4224 at highest concentration measured after 24 to 48 hrs by alamar blue dye based broth microdilution assay; format: functional, organism-based
Pseudomonas aeruginosa = experiment: Antibacterial activity against Pseudomonas aeruginosa ATCC 27853 CCM 3955 at highest concentration measured after 24 to 48 hrs by alamar blue dye based broth microdilution assay; format: functional, organism-based
Candida tropicalis = experiment: Antifungal activity against Candida tropicalis ATCC 750 CCM 8264 at highest concentration measured after 24 to 48 hrs by alamar blue dye based broth microdilution assay; format: functional, organism-based
Pichia kudriavzevii = experiment: Antifungal activity against Candida krusei ATCC 6258 CCM8271 at highest concentration measured after 24 to 48 hrs by alamar blue dye based broth microdilution assay; format: functional, organism-based
[16] = system: Staphylococcus epidermidis; experiment: Antibacterial activity against Staphylococcus epidermidis at highest concentration measured after 24 to 48 hrs by alamar blue dye based broth microdilution assay; format: functional, organism-based
Aspergillus fumigatus = experiment: Antifungal activity against Aspergillus fumigatus ATCC 204305 at highest concentration measured after 24 to 48 hrs by alamar blue dye based broth microdilution assay; format: functional, organism-based
Staphylococcus aureus [17] = experiment: Antibacterial activity against Staphylococcus aureus subsp. aureus ATCC 29213 CCM 4223 at highest concentration measured after 24 to 48 hrs by alamar blue dye based broth microdilution assay; format: functional, organism-based
Serratia marcescens = experiment: Antibacterial activity against Serratia marcescens at highest concentration measured after 24 to 48 hrs by alamar blue dye based broth microdilution assay; format: functional, organism-based
Staphylococcus aureus [18] = experiment: Antibacterial activity against methicillin-resistant Staphylococcus aureus subsp. aureus ATCC 43300 CCM 4750 at highest concentration measured after 24 to 48 hrs by alamar blue dye based broth microdilution assay; format: functional, organism-based
Escherichia coli = experiment: Antibacterial activity against Escherichia coli ATCC 25922 CCM 3954 at highest concentration measured after 24 to 48 hrs by alamar blue dye based broth microdilution assay; format: functional, organism-based
Lichtheimia corymbifera = experiment: Antifungal activity against Lichtheimia corymbifera CCM 8077 at highest concentration measured after 24 to 48 hrs by alamar blue dye based broth microdilution assay; format: functional, organism-based
Candida parapsilosis = experiment: Antifungal activity against Candida parapsilosis ATCC 22019 CCM 8260 at highest concentration measured after 24 to 48 hrs by alamar blue dye based broth microdilution assay; format: functional, organism-based

Row | Structure (SMILES) | viability at 48 h, 30 µM [1] [%] | MIC99 (Mycobacterium kansasii [2]) [µM] | MIC99 (Mycobacterium avium [3]) [µM] | MIC99 (Mycobacterium kansasii [4]) [µM] | MIC99 (Mycobacterium avium [5]) [µM] | MIC99 [6] [µM] | MIC99 (Mycobacterium kansasii [7]) [µM] | MIC99 (Mycobacterium kansasii [8]) [µM] | MIC99 [9] [µM] | IC50 (A-431) [µM] | viability at 48 h, 30 µM [10] [%] | MIC99 (Mycobacterium kansasii [11]) [µM] | MIC99 (Mycobacterium kansasii [12]) [µM] | MIC99 [13] [µM] | MIC99 [14] [µM] | IC50 (HepG2) [µM] | Activity (Klebsiella pneumoniae) | Activity (Candida albicans) | Activity (Aspergillus flavus) | Activity [15] | further results
1 | O=[N+]([O-])c1cc(CSc2nnc(C3CCCCC3)n2Cc2ccccc2)cc(C(F)(F)F)c1 | 67 | 16 (≈ 7.62 µg/mL) | 250 (≈ 119 µg/mL) | 16 (≈ 7.62 µg/mL) | 250 (≈ 119 µg/mL) | 16 (≈ 7.62 µg/mL) | 16 (≈ 7.62 µg/mL) | 32 (≈ 15.2 µg/mL) | 16 (≈ 7.62 µg/mL) | > 30 | 79 | 16 (≈ 7.62 µg/mL) | 16 (≈ 7.62 µg/mL) | 16 (≈ 7.62 µg/mL) | 16 (≈ 7.62 µg/mL) | > 30 | – | – | – | – | –
2 | CCn1c(SCc2ccccc2)nnc1-c1cc([N+](=O)[O-])cc([N+](=O)[O-])c1 | 90 | 0.03 (≈ 0.0116 µg/mL) | 250 (≈ 96.4 µg/mL) | 0.03 (≈ 0.0116 µg/mL) | 250 (≈ 96.4 µg/mL) | 0.03 (≈ 0.0116 µg/mL) | 0.03 (≈ 0.0116 µg/mL) | 0.03 (≈ 0.0116 µg/mL) | 0.03 (≈ 0.0116 µg/mL) | > 30 | 156 | 0.03 (≈ 0.0116 µg/mL) | 0.03 (≈ 0.0116 µg/mL) | 0.03 (≈ 0.0116 µg/mL) | 0.03 (≈ 0.0116 µg/mL) | > 30 | inactive | inactive | inactive | inactive | Activity (Enterococcus faecalis): inactive; Activity (Pseudomonas aeruginosa): inactive; Activity (Candida tropicalis): inactive; Activity (Pichia kudriavzevii): inactive; Activity [16]: inactive; Activity (Aspergillus fumigatus): inactive; Activity (Staphylococcus aureus [17]): inactive; Activity (Serratia marcescens): inactive; Activity (Staphylococcus aureus [18]): inactive; Activity (Escherichia coli): inactive; Activity (Lichtheimia corymbifera): inactive; Activity (Candida parapsilosis): inactive
3 | O=[N+]([O-])c1cc(CSc2nnc(-c3ccccc3)n2Cc2ccccc2)cc([N+](=O)[O-])c1 | 69 | 8 (≈ 3.58 µg/mL) | > 1000 | 8 (≈ 3.58 µg/mL) | > 1000 | 4 (≈ 1.79 µg/mL) | 4 (≈ 1.79 µg/mL) | 8 (≈ 3.58 µg/mL) | 4 (≈ 1.79 µg/mL) | > 30 | 107 | 2 (≈ 0.895 µg/mL) | 2 (≈ 0.895 µg/mL) | 2 (≈ 0.895 µg/mL) | 4 (≈ 1.79 µg/mL) | > 30 | inactive | inactive | inactive | inactive | Activity (Enterococcus faecalis): inactive; Activity (Pseudomonas aeruginosa): inactive; Activity (Candida tropicalis): inactive; Activity (Pichia kudriavzevii): inactive; Activity [16]: inactive; Activity (Aspergillus fumigatus): inactive; Activity (Staphylococcus aureus [17]): inactive; Activity (Serratia marcescens): inactive; Activity (Staphylococcus aureus [18]): inactive; Activity (Escherichia coli): inactive; Activity (Lichtheimia corymbifera): inactive; Activity (Candida parapsilosis): inactive
4 | O=[N+]([O-])c1cc(CSc2nnc(-c3ccc(Br)cc3)n2Cc2ccccc2)cc([N+](=O)[O-])c1 | 93 | 4 (≈ 2.11 µg/mL) | 250 (≈ 132 µg/mL) | 4 (≈ 2.11 µg/mL) | 250 (≈ 132 µg/mL) | 2 (≈ 1.05 µg/mL) | 2 (≈ 1.05 µg/mL) | 4 (≈ 2.11 µg/mL) | 4 (≈ 2.11 µg/mL) | > 30 | 173 | 2 (≈ 1.05 µg/mL) | 1 (≈ 0.526 µg/mL) | 4 (≈ 2.11 µg/mL) | 4 (≈ 2.11 µg/mL) | > 30 | inactive | inactive | inactive | inactive | Activity (Enterococcus faecalis): inactive; Activity (Pseudomonas aeruginosa): inactive; Activity (Candida tropicalis): inactive; Activity (Pichia kudriavzevii): inactive; Activity [16]: inactive; Activity (Aspergillus fumigatus): inactive; Activity (Staphylococcus aureus [17]): inactive; Activity (Serratia marcescens): inactive; Activity (Staphylococcus aureus [18]): inactive; Activity (Escherichia coli): inactive; Activity (Lichtheimia corymbifera): inactive; Activity (Candida parapsilosis): inactive

From ChEMBL document CHEMBL4373711, “Development of 3,5-Dinitrophenyl-Containing 1,2,4-Triazoles and Their Trifluoromethyl Analogues as Highly Efficient Antitubercular Agents Inhibiting Decaprenylphosphoryl-β-d-ribofuranose 2'-Oxidase” (J Med Chem, 2019)
